Columns and labels:
HCT-116 = assay: Antiproliferative activity against human HCT116 cells after 72 hrs by MTT assay; format: functional, cell-based; settings: HCT-116, 72 h
Raji = assay: Antiproliferative activity against human Raji cells after 72 hrs by MTT assay; format: functional, cell-based
Outline: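 Log-phase cells were plated at 10000-15000 per well and exposed to serial concentrations after 24 h for 72 h. Read-out was MTT for 1-3 h, then 20% SDS overnight and absorbance at 570 nm. IC50 was calculated from growth versus untreated control, as mean ± SEM of at least three independent experiments.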

MCF7 = assay: Antiproliferative activity against human MCF7 cells after 72 hrs by MTT assay; format: functional, cell-based; settings: MCF7, 72 h
MM1.S = assay: Antiproliferative activity against human MM1S cells after 72 hrs by MTT assay; format: functional, cell-based
[1] = target: T1, PI3-kinase p110-alpha/p85-alpha (Homo sapiens) (UniProt P27986+P42336); assay: Inhibition of recombinant human full length N-terminal His-tagged/untagged p110alpha/p85alpha expressed in baculovirus expression system at 500 nM using PIP2 as substrate after 1 hr by Kinase-Glo reagent-based assay relative to control
[2] = target: T2, Serine/threonine-protein kinase mTOR (Homo sapiens, UniProt P42345); assay: Inhibition of recombinant N-terminal FLAG-tagged human mTOR (1362 to end residues) at 500 nM using ULight-4E-BP1 (Thr37/46) peptide as substrate after 1 hr by fluorescence assay relative to control
Histone deacetylase 1 = Histone deacetylase 1 (Homo sapiens, UniProt Q13547); assay: Inhibition of recombinant full length HDAC1 (unknown origin) using Ac-peptide-AMC as substrate preincubated for 15 mins followed by substrate addition and measured after 1 hr by fluorescence assay
Histone deacetylase 2 = Histone deacetylase 2 (Homo sapiens, UniProt Q92769); assay: Inhibition of recombinant full length human HDAC2 expressed in baculovirus expression system using Ac-peptide-AMC as substrate preincubated for 15 mins followed by substrate addition and measured after 1 hr by fluorescence assay
Histone deacetylase 3 = Histone deacetylase 3 (Homo sapiens, UniProt O15379); assay: Inhibition of recombinant full length HDAC3 (unknown origin) using Ac-peptide-AMC as substrate preincubated for 15 mins followed by substrate addition and measured after 1 hr by fluorescence assay
Histone deacetylase 8 = Histone deacetylase 8 (Homo sapiens, UniProt Q9BY41); assay: Inhibition of recombinant full length C-terminal His-tagged human HDAC8 expressed in baculovirus expression system using Ac-peptide-AMC as substrate preincubated for 15 mins followed by substrate addition and measured after 1 hr by fluorescence assay
[3] = target: Protein deacetylase HDAC6 (Homo sapiens, UniProt Q9UBN7); assay: Inhibition of recombinant full length HDAC6 (unknown origin) using Ac-peptide-AMC as substrate preincubated for 15 mins followed by substrate addition and measured after 1 hr by fluorescence assay
[4] = target: Polyamine deacetylase HDAC10 (Homo sapiens, UniProt Q969S8); assay: Inhibition of recombinant full length N-terminal FLAG-tagged human HDAC10 expressed in baculovirus infected sf9 cells using Ac-peptide-AMC as substrate preincubated for 15 mins followed by substrate addition and measured after 1 hr by fluorescence assay
[5] = target: T2, Serine/threonine-protein kinase mTOR; assay: Inhibition of recombinant N-terminal FLAG-tagged human mTOR (1362 to end residues) using ULight-4E-BP1 (Thr37/46) peptide as substrate after 1 hr by fluorescence assay
Outline: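 mTOR enzyme, ATP, compound and ULight-4E-BP1 (Thr37/46) peptide in kinase buffer were incubated 1 h at room temperature. EDTA quench plus Eu-anti-phospho-4E-BP1 antibody was added and equilibrated 1 h. TR-FRET was read at excitation 320 or 340 nm and emission 665 nm. Curves were fitted, and values are means of at least two experiments.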

MV4-11 = assay: Antiproliferative activity against human MV4-11 cells after 72 hrs by MTT assay; format: functional, cell-based; settings: MV4-11, 72 h
OCI-AML2 = assay: Antiproliferative activity against human OCI-AML2 cells after 72 hrs by MTT assay; format: functional, cell-based; settings: OCI-AML2, 72 h
OCI-AML-3 = assay: Antiproliferative activity against human OCI-AML3 cells after 72 hrs by MTT assay; format: functional, cell-based; settings: OCI-AML-3, 72 h
[6] = target: T1, PI3-kinase p110-alpha/p85-alpha (Homo sapiens); assay: Inhibition of recombinant human full length N-terminal His-tagged/untagged p110alpha/p85alpha expressed in baculovirus expression system at 1000 nM using PIP2 as substrate after 1 hr by Kinase-Glo reagent-based assay relative to control
Outline: (§1)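 PI3Kα (p110α/p85α) incubated with PIP2 substrate and ATP in kinase buffer for 1 h at room temperature. Kinase-Glo reagent was then added for 15 min before luminescence read-out. Inhibition rate at 100 or 1000 nM is the mean of at least two experiments.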

[7] = target: T1, PI3-kinase p110-alpha/p85-alpha (Homo sapiens); assay: Inhibition of recombinant human full length N-terminal His-tagged/untagged p110alpha/p85alpha expressed in baculovirus expression system at 100 nM using PIP2 as substrate after 1 hr by Kinase-Glo reagent-based assay relative to control; outline: as §1

Sequence of Histone deacetylase 3 (O15379 whole entry): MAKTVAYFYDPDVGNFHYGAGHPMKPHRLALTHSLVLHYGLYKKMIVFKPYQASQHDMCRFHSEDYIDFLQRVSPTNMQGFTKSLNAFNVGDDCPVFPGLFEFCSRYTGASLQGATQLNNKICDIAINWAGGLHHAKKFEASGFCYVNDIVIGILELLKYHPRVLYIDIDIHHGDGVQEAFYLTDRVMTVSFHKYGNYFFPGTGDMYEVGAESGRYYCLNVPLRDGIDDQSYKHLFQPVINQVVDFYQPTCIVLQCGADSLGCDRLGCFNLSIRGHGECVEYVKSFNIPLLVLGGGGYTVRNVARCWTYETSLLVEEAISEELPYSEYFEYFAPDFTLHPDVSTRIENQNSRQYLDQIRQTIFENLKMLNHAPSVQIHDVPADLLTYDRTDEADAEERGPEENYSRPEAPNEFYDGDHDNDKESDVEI
Sequence of Histone deacetylase 8 (Q9BY41 whole entry): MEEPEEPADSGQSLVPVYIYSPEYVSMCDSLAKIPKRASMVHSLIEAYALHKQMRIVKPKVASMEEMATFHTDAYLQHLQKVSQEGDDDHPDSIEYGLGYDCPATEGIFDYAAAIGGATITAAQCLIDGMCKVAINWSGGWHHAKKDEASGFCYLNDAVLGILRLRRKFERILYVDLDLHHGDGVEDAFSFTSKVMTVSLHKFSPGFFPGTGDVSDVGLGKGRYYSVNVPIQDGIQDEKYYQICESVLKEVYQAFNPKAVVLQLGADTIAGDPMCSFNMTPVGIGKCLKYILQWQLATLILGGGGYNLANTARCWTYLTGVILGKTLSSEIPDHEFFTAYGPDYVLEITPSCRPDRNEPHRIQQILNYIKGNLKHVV
Sequence of Histone deacetylase 2 (Q92769 whole entry): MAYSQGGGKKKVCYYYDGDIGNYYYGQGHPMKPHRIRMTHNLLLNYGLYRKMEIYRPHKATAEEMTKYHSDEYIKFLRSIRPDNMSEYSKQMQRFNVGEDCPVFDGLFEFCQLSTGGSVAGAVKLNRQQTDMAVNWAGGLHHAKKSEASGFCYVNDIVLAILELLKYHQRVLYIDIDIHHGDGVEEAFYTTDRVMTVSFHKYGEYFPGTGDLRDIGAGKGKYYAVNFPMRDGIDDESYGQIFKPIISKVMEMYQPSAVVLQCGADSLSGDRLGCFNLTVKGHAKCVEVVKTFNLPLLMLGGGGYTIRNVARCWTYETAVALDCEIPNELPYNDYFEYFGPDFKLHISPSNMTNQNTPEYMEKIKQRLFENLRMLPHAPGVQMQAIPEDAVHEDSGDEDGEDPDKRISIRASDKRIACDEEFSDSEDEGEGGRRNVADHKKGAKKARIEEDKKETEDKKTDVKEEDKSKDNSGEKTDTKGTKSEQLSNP
Sequence of Protein deacetylase HDAC6 (Q9UBN7 whole entry): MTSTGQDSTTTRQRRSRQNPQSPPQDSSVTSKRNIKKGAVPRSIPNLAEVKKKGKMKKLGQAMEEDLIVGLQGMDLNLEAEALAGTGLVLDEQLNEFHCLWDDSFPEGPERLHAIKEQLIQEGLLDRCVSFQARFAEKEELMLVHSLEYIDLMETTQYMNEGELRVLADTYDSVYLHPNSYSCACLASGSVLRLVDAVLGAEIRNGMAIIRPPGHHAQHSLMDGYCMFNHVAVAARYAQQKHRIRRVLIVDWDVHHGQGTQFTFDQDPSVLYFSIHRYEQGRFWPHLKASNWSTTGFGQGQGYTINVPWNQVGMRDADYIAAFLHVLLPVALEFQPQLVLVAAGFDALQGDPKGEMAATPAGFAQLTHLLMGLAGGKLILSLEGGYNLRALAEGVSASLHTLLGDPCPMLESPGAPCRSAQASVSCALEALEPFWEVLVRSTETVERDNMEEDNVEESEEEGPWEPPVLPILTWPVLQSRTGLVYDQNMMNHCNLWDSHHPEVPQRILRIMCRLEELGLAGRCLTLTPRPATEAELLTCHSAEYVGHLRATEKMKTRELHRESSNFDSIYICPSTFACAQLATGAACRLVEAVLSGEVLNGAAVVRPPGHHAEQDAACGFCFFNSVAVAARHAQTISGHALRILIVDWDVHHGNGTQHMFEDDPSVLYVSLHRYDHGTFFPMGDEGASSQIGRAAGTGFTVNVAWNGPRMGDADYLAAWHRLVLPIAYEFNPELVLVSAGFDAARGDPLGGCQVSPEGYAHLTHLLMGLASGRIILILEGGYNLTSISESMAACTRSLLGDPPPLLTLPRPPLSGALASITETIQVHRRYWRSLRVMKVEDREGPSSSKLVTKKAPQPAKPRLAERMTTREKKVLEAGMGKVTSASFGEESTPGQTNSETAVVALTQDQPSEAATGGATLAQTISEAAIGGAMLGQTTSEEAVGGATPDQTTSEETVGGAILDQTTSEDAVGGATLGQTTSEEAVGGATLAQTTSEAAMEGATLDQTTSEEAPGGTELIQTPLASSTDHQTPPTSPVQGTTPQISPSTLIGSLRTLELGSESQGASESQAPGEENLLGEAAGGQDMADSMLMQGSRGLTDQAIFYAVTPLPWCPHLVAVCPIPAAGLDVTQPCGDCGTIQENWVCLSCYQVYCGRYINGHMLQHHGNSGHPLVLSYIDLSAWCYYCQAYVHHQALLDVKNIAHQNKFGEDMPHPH
Sequence of Polyamine deacetylase HDAC10 (Q969S8 whole entry): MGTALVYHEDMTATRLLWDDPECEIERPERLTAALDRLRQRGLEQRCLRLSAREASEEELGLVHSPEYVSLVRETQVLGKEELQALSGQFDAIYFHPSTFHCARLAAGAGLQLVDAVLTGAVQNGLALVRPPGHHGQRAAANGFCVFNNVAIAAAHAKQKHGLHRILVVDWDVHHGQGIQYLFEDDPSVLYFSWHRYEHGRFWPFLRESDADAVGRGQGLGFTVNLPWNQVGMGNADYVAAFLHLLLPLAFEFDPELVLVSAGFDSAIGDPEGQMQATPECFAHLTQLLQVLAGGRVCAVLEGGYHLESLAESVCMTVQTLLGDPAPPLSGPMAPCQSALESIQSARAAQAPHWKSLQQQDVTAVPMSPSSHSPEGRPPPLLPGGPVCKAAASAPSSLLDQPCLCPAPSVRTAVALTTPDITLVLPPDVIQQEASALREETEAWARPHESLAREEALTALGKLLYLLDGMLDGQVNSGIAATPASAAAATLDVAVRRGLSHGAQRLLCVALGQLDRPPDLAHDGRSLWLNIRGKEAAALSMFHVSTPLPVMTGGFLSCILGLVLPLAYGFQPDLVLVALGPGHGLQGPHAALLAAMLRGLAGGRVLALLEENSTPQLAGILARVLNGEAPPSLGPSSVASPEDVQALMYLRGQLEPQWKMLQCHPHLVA
Sequence of Histone deacetylase 1 (Q13547 whole entry): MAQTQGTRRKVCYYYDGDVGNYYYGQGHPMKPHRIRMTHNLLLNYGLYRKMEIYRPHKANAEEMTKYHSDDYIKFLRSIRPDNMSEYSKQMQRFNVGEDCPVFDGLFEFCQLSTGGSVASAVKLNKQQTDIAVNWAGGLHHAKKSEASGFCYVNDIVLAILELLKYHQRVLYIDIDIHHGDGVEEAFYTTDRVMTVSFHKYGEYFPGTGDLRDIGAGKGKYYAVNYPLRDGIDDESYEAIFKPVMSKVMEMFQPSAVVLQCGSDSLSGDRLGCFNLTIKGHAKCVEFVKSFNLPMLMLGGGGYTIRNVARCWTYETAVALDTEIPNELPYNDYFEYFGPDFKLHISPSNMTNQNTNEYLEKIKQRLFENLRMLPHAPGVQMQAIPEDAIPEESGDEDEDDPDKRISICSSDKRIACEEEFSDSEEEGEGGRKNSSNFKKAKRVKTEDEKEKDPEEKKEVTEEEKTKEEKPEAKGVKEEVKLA

| SMILES | IC50 (HCT-116) | IC50 (Raji) | IC50 (MCF7) | IC50 (MM1.S) | inhibition [1] | inhibition [2] | IC50 (Histone deacetylase 1) | IC50 (Histone deacetylase 2) | IC50 (Histone deacetylase 3) | IC50 (Histone deacetylase 8) | IC50 [3] | IC50 [4] | IC50 [5] | IC50 (MV4-11) | IC50 (OCI-AML2) | IC50 (OCI-AML-3) | inhibition [6] | inhibition [7] |
| --- | --- | --- | --- | --- | --- | --- | --- | --- | --- | --- | --- | --- | --- | --- | --- | --- | --- | --- |
| Nc1ccc(-c2nc(N3CCOCC3)c3cnn(CCCCCCC(=O)NO)c3n2)cc1 | 7.1 nM | 7.1 nM | 63.7 nM | 18.9 nM | 16% | 95% | 0.21 nM | 1.6 nM | 4.21 nM | 35.7 nM | 2.43 nM | 1.43 nM | 40 nM |  |  |  |  |  |
| CN1CCN(C(=O)Nc2ccc(-c3nc(N4CCOCC4)c4cnn(CCCCCCC(=O)NO)c4n3)cc2)CC1 | 83.5 nM | 70.4 nM |  | 62.2 nM |  |  |  |  |  |  |  |  | 3.4 nM | 7.01 nM | 8.55 nM | 35.3 nM | 98.1% | 52.7% |
| CCN1CCN(C(=O)Nc2ccc(-c3nc(N4CCOCC4)c4cnn(CCCCCCC(=O)NO)c4n3)cc2)CC1 | 42.9 nM | 34.8 nM |  | 52.1 nM |  |  |  |  |  |  |  |  | 3.1 nM | 5.86 nM | 3.97 nM | 8.01 nM | 83.4% | 69.3% |
